Screening data (PubChem)
Most compounds without a hit are left out; they make up all but 29% or so of the library.
CYP2C19 inhib: human CYP2C19 inhibition. CYP2C19 Supersomes, luciferin-H EGE luminescence, 30 min. AID 778. P33261. 96,000 tested, 21% active. inhibition, % at 5 µM;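 active means CYP2C19 inhibition above a set limit at 5 µM in the primary screen, cut at about 50% in these data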;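 further: plate controls were negative control wells for no effect and 2.5 mM tranylcypromine positive control for full effect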
Target sequence (P33261 whole entry, looked up): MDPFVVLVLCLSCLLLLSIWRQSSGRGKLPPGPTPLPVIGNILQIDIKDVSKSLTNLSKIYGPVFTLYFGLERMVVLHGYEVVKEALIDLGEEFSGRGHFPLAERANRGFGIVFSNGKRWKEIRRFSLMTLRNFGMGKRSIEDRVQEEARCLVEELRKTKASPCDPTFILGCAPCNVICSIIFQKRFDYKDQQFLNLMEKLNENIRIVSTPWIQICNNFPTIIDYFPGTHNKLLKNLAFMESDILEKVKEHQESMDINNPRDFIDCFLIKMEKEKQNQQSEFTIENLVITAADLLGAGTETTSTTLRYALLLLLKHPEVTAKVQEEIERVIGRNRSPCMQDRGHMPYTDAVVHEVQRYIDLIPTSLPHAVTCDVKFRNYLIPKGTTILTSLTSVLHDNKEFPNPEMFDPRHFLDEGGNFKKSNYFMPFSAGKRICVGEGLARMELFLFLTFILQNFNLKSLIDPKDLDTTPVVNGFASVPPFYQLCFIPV
E coli WT exp: growth inhibitors of E. coli BW25113 wild type. AID 710. 98,000 tested, 0.15% active. growth inhibition, % at 100 µM. OD600 absorbance;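 active means growth inhibition above about 50% at one test dose, limit read from the data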;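 further: growth measured after 20 h incubation at 37 °C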
tolC growth inh: E. coli tolC mutant growth inhibition; 65,000 tested, 2.2% active; AID 573; growth inhibition, % at 10 µM (by protocol); E. coli BW25113 tolC mutant growth, OD615;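 active means growth inhibition at or above a cutoff equal to the mean over every tested compound plus 3 SD, cut at about 60% in these data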;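 further: growth measured after 20 h incubation at 37 °C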
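Material: E. coli BW25113 ΔtolC::kan, tolC deletion mutant strain. Measure: percent growth inhibition. Schedule: 37 °C, 20 h exposure. Doses: single-point testing at 10 µM. Signal: A615 absorbance measurement. Buffer or medium: kanamycin-containing LB broth (50 µg/mL).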
CYP2C9 inhib: human CYP2C9 inhibition. CYP2C9 Supersomes, luciferin-H conversion, luminescence. inhibition, % at 5 µM. 96,000 tested, 20% active. P11712;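 active means blocking of liver enzyme CYP2C9 beyond about 50% at 5 µM, limit read from the data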
CYP2C19 activ: increases human CYP2C19 enzyme activity. recombinant CYP2C19, luciferin-H EGE luminescence; stronger effect = higher value; 0 = fully inhibited enzyme, 1 = untreated enzyme. P33261. 96,000 tested, under 10 active. activation factor at 5 µM. AID 1025;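 active means activation factor of at least 2 at 5 µM in the primary screen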;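 further: 0 = wells with 2.5 mM tranylcypromine and 1 = vehicle-only wells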
CYP2C9 act: CYP2C9 (human) activation | P11712 | recombinant CYP2C9, luciferin-H conversion, luminescence; stronger effect = higher value; factor 1 = untreated enzyme, 0 = blocked | activation factor at 5 µM | 96,000 tested, 1.4% active | AID 1024;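 active means activation factor of 2 or more for CYP2C9 at a 5 µM dose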;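 further: 0 = sulfaphenazole-blocked wells and 1 = vehicle-only wells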
Starred values were filed as active, the others as inactive; x = no result given.

SMILES	CYP2C19 inhib	E coli WT exp	tolC growth inh	CYP2C9 inhib	CYP2C19 activ	CYP2C9 act
O=C(CCn1nnc2ccccc21)Nc1nnc(-c2ccccc2F)s1	20	-4	-13	56*	0.8	0.4
Cc1ccc(CN(C)C(=O)C2CCCN2C(=O)c2cccs2)o1 (stereo not drawn)	57*	-8	-5	14	0.4	0.9
OCCN(Cc1ccccc1)Cc1cccc(F)c1	70*	-8	-6	16	0.3	0.8
Cc1csc(NC(=O)CN(C)S(=O)(=O)c2cccc3cccnc23)n1	91*	3	4	84*	0.1	0.2
O=C1c2ccccc2C(=O)N1OCCOCCOCCON1C(=O)c2ccccc2C1=O	-5	0	-4	-5	1	1.1
COc1ccc(-n2c(N)c(C(=O)NCc3ccco3)c3nc4ccccc4nc32)cc1	6	5	x	18	0.9	0.8
Cc1ccc(S(=O)(=O)Nc2nc3ccc(S(=O)(=O)N4CCCC4)cc3s2)cc1	4	-1	22	98*	1	0
COc1cc(C(=O)NCCC(=O)NCCN2CCOCC2)cc(OC)c1OC	-12	1	-16	-1	1.1	1
Cc1[nH]c2ccc(CNS(=O)(=O)c3ccc(S(=O)(=O)N4CCOCC4)cc3)cc2c1C	64*	-3	0	71*	0.4	0.3
CCn1cc(SCC(=O)Nc2cc(C)on2)c2ccccc21	55*	8	9	14	0.4	0.9
CN1CCN(c2nc(-c3ccncc3)nc3ccccc23)CC1	28	2	14	20	0.7	0.8
CCn1c(=O)cc(SCC(=O)NCC2CCCO2)c2ccccc21 (stereo not drawn)	13	-3	-1	-275	0.9	3.8*
COc1cccc(OC)c1C(=O)N1CCN(S(=O)(=O)c2ccccc2)CC1	53*	11	2	74*	0.5	0.3
COc1ccc(-n2c(SC3CCOC3=O)nc3ccccc3c2=O)cc1OC (stereo not drawn)	40	1	-1	69*	0.6	0.3
CC(C)CCn1c(N2CCN(Cc3ccccc3)CC2)nc2c1c(=O)[nH]c(=O)n2C	77*	x	-5	76*	0.2	0.2
CC(C)(C)c1ccc(S(=O)(=O)N2CCN(CCC#N)CC2)cc1	50*	2	0	-38	0.5	1.4
CC(C)NC(=O)CCCc1ccccc1	21	3	-7	-4	0.8	1
CC1CC1C(=O)Nc1nc(-c2ccccc2)cs1 (stereo not drawn)	16	5	x	40	0.8	0.6
CCOCCOC(=O)c1cccc(NC(=O)OCC)c1	71*	11	0	63*	0.3	0.4
Cc1cc(C)nc(N2CCCC(C(=O)Nc3cc(F)ccc3C)C2)n1 (stereo not drawn)	65*	0	13	-26	0.4	1.3
O=C(c1ccco1)n1c(=S)nc2ccccn21	72*	6	-6	28	0.3	0.7
COc1ccc(OC)c(NC2c3ccccc3C(=O)N2Cc2ccc3c(c2)OCO3)c1 (stereo not drawn)	43	-14	24	42	0.6	0.6
COC(=O)c1ccc(NC(=S)NCCC2=CCCCC2)cc1	10	-2	x	27	0.9	0.7
CCCC(C)C1C(C#N)=C(N)Oc2cc(C)oc(=O)c21 (stereo not drawn)	x	x	-5	x	x	x
N#CC1=C2SCN(Cc3ccccc3)CN2C(=O)CC1c1ccc2c(c1)OCO2 (stereo not drawn)	54*	5	-2	59*	0.5	0.4
SMILES	CYP2C19 inhib	E coli WT exp	tolC growth inh	CYP2C9 inhib	CYP2C19 activ	CYP2C9 act
CCCNc1nc(N)nc(-c2cc(Cl)ccc2OC)n1	74*	6	x	26	0.3	0.7
N#Cc1c(SCC(=O)Nc2nccs2)nc2c(c1-c1ccco1)CCCC2	46	1	-5	70*	0.5	0.3
O=C(CC1NCCNC1=O)OCc1ccccc1 (stereo not drawn)	-9	0	-16	-13	1.1	1.1
O=C(CSc1nnc(Cc2cccs2)n1Cc1ccco1)Nc1cc(Cl)cc(Cl)c1	25	-24	91*	48	0.7	0.5
C[C@@]12CC(=O)NC1N(C(=O)c1ccccc1)C(c1ccccc1OC(=O)c1ccccc1)C2 (stereo partly drawn)	40	5	x	32	0.6	0.7
C=CCc1c(C)nc(SCCC)[nH]c1=O	-2	7	1	-7	1	1.1
C=C(C)Cn1c(CCNC(=O)CCC)nc2ccccc21	37	7	-13	-2	0.6	1
O=S(=O)(c1ccc(-c2cn3ccccc3n2)cc1)N1CCOCC1	5	3	-6	55*	0.9	0.5
O=C(N1CCN(c2ccccc2F)CC1)C12CC3CC(CC(C3)C1)C2	24	10	89*	24	0.8	0.8
Cc1cc2oc(C(=O)N(Cc3ccccc3)C3CCS(=O)(=O)C3)cc(=O)c2cc1Cl (stereo not drawn)	62*	-12	x	80*	0.4	0.2
CC(C)OC(=O)c1cn(-c2ccccc2)nc1-c1ccc2c(c1)OCCO2	20	-20	x	19	0.8	0.8
CCSc1nc2c(cnn2-c2ccc(C)c(C)c2)c(=O)[nH]1	34	1	-11	0	0.7	1
CC(=O)c1c(C)[nH]c(C(=O)N2CCCCCC2)c1C	23	3	-31	15	0.8	0.9
COC(=O)c1cc(NC(=O)c2nccnc2C(=O)O)cc(C(=O)OC)c1	-19	0	-11	2	1.2	1
COC(=O)Cn1c(=O)c2c(nc(Br)n2CC(=O)OC)n(C)c1=O	0	7	-17	-6	1	1.1
CC(=O)NC1(c2cccc(F)c2)CCN(C(=O)Nc2ccc(C#N)cc2)CC1	-9	5	-13	4	1.1	1
CC(C)c1noc2ncc(C(=O)c3cc(Cl)cc(Cl)c3O)cc12	81*	0	x	100*	0.2	0
CCOC(=O)C1CCN(S(=O)(=O)c2c(C)[nH]c(=O)[nH]c2=O)CC1	26	9	-30	-14	0.7	1.1
Cc1ccc(S(=O)(=O)CCc2nnc(NC(=O)C3CCCO3)s2)cc1 (stereo not drawn)	19	0	-25	5	0.8	0.9
CC(C)OC(=O)CSc1nnc(-c2ccc(Cl)cc2Cl)n1N	65*	8	-16	59*	0.3	0.4
Cc1ccc2c(CN3CCCc4ccccc43)cc(=O)oc2c1C	25	-2	-8	31	0.7	0.7
Cc1cc(Nc2ccc(Cl)cc2)n(-c2ccccc2)n1	59*	11	x	70*	0.4	0.3
CCOC(=O)C(C)Sc1nc(-c2ccco2)cc(C(F)(F)F)c1C#N (stereo not drawn)	7	-3	31	20	0.9	0.8
Cc1cc2c3c(ccc(C)c3n1)N=CN2c1ccccc1	39	-6	x	56*	0.6	0.4
